Reference: the RNAGym collection of RNA variant scans (doi:10.1126/science.aae0568)
This sample holds only a part of the variants without activity.

B1: tRNA (parent)
chain: GUUCCGUUGGCGUAAUGGUAACGCGUCUCCCUCCUAAGGAGAAGACUGCGGGUUCGAGUCCCGUACGGAACG

Variants of: B1
Experiment: yeast fitness relative to wild type (ratio to wild type); higher = fitter; tRNA-Arg(CCU), competitive growth, 37 C, YPD
Method in brief: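 The tRNA-Arg(CCU) gene variants were made by chemical synthesis with a 3% per-site mutation rate at 69 sites and inserted at the native genomic locus of Saccharomyces cerevisiae. After pooling, the strains were competed in YPD at 37°C for 24 hours in six parallel replicates. Gene amplicons from the start population and each end population were read by 100-nucleotide paired-end sequencing, and Darwinian fitness relative to wild type was taken from genotype frequency changes. Genotypes needed ≥ 100 starting reads, and estimates < 0.5 were set to 0.5.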

Variant | yeast fitness
A14C G58C G67A | ≤ 0.5
A14G A15G C33G C34U A43C C49G | ≤ 0.5
A14G A21C C29A | 0.586
A14G C24U A45C G51U U59C | ≤ 0.5
A14G C30G A57G | ≤ 0.5
A14G A36U C46A | 0.576
A14G C27U C33U U35C | ≤ 0.5
A14C G25C U47A | 0.608
A14G C34U C66U A70U | ≤ 0.5
A14G C31U C55A | 0.552
A14G C31A C46U G56C A69U | ≤ 0.5
A14G A15C U26C G51C | 0.512
A14G A42C A43U U59A C62G A65U | ≤ 0.5
A14C G23A C29U U35C C55G | 0.627
A14G A15U C61U | ≤ 0.5
A14G A15G G56A | 0.567
A14G C29U G41A U54G A69U | 0.621
A14G C31G A69C | 0.652
A14C U16C A69U | ≤ 0.5
A14C G44A C66U | ≤ 0.5
A14G C27G C34G A37U C61G | ≤ 0.5
A14G A15G A37G A45U C66U | ≤ 0.5
A14C G25C C27G C34U U35A G38A A70G | ≤ 0.5
A14G A40U G44A A65U | ≤ 0.5

Variant | yeast fitness
A14G A43C C66G A69U | ≤ 0.5
A14G C22G U35C A57C | ≤ 0.5
A14G A36G G51C U59G | ≤ 0.5
A14G C29G A37G | ≤ 0.5
A14G C61U A70U | 0.835
A14G A21U G23A A37U | ≤ 0.5
A14G A15U U28A C33G G41C G56A | 0.589
A14G C27G C34G A37U U64A A70C | 0.522
A14G C22A C27A C29U A42C | ≤ 0.5
A14C U19C A43C G44C G48A U59A U64C C66U | ≤ 0.5
A14C U19A A45C A65G | ≤ 0.5
A14G C27G A37G U59G | ≤ 0.5
A14G A15C C46A | 0.578
A14G A20G C22G U59C A65U | ≤ 0.5
A14G C27G C61U | ≤ 0.5
A14G C27U C55A | 0.56
A14C U19A A21C C34U G39A | 0.62
A14G G17A | 0.735
A14G C22A C27U C29U G50U U54C G68C | ≤ 0.5
A14C U19A C49U C62G G63A | ≤ 0.5
A14C U59A | 0.746
A14G A40G G41A A45U | 0.686
A14G A36G C66U | 0.606
A14G A36U G58C | ≤ 0.5

Variant | yeast fitness
A14C U35A G50A A69U | ≤ 0.5
A14G C55U | 0.553
A14G C55A | ≤ 0.5
A14C U19C A43C G44C G48A U59A C62U U64A | ≤ 0.5
A14G C30G A42U A45G A69U | ≤ 0.5
A14G C29U A65G | 0.555
A14G A37U | 0.584
A14C G58C G68C | ≤ 0.5
A14G C22U C34U G51C G58A | ≤ 0.5
A14G A42U C62A | ≤ 0.5
A14G C33U G38A C55U | ≤ 0.5
A14G C33U A43G | ≤ 0.5
A14G A15C A21G C46A A69U | ≤ 0.5
A14G C24U A65C | 0.542
A14C G25C U32A A43C G63A A69C | ≤ 0.5
A14G C22G C30A | 0.528
A14G A40C C60G | 0.757
A14G C31U | 0.932
A14G C31A | 0.752
A14G A20C A21U U28C | ≤ 0.5
A14G C22G A70C | 0.637
A14G C31G C33U G38C G58C C66G | ≤ 0.5
A14G A15C G67U | 0.62
A14C U26A C34A G44A G67C | ≤ 0.5

Variant | yeast fitness
A14C G25C A45G G48A | 0.534
A14G A70G | 0.861
A14G A70C | 0.803
A14C U47A | 0.701
A14G C24U U26G | ≤ 0.5
A14C U19G C31G C33U A42G U64C A65G | ≤ 0.5
A14C G58A C61A C62G | ≤ 0.5
A14G C34A G38C G48A A69C | ≤ 0.5
A14G C49U U54C | ≤ 0.5
A14G A21G C22U | 0.555
A14G C24G G25A A43G C49A | ≤ 0.5
A14G C34G A43C A65G | 0.558
A14G C34A G38C | 0.676
A14G A21G C27U A45C G48C C61G | ≤ 0.5
A14G A15U G67U | ≤ 0.5
A14G C22A | 0.982
A14G C22U | 0.783
A14G C55U A69U | ≤ 0.5
A14G C27A A37C G44A | 0.563
A14G A36G A43C A65U | ≤ 0.5
A14G C62A | 0.533
A14G C31A U47C A70U | ≤ 0.5
A14G C46G C62U | 0.725
A14C G25C G48A G50A | ≤ 0.5

Variant | yeast fitness
A14G C29A | 0.581
A14G C34G A43C | 0.591
A14G A21C A37G | 0.562
A14G C27A U54G G68C | ≤ 0.5
A14G A21G U53C A57C A69U | ≤ 0.5
A14C U19A A20C G51A U59C | 0.645
A14C U19C A20G G58A | ≤ 0.5
A14C U54C | 0.702
A14C U54G | ≤ 0.5
A14C G48A G58A | 1.04
A14C U32G G56A | ≤ 0.5
A14C U19C C66U | 0.722
A14G A20C A57G | 0.677
A14C U16A C27G C55U | 0.539
A14G A15G G44A | ≤ 0.5
A14G C31G G58A | ≤ 0.5
A14G A36G A45G A65U | ≤ 0.5
A14G C34A C60A | ≤ 0.5
A14G C49U U64A | 0.537
A14G C29G A43U C46U | ≤ 0.5
A14G C33U U47A G51C C62U | 0.514
A14C U19A C22U A45C | ≤ 0.5
A14G C31U C55A A70G | ≤ 0.5
A14G A40G A42U G67C | 0.665

Variant | yeast fitness
A14G A20C A43U C55G | ≤ 0.5
A14G C33U A40U C62G | 0.68
A14G C22A A57U | ≤ 0.5
A14G A15G G68C | 0.537
A14C G25A A36C G44A | 0.571
A14G C24U A42C G50A | ≤ 0.5
A14G C22U C29G C33G A37G | ≤ 0.5
A14G A45C C66U | 0.582
A14G A15U C30G | ≤ 0.5
A14G C22U C33G | ≤ 0.5
A14C G25C G48A A69U | 0.553
A14G C29U A45U | 0.626
A14G C22A C27A C29U A42C A57U C60A | ≤ 0.5
A14C U19C C34U | ≤ 0.5
A14G C62G G68A | ≤ 0.5
A14G A42G C55A | ≤ 0.5
A14G C49G C66U | 0.526
A14G A40C U59G C60G | ≤ 0.5
A14C U28A U54A C61G A69C | ≤ 0.5
A14G C29G U47G G58A | ≤ 0.5
A14G C49G A57G | 0.557
A14G A20U C22G A43G A69C | ≤ 0.5
A14G A15U G68U | ≤ 0.5
A14G C49A C61U C62G | ≤ 0.5

Variant | yeast fitness
A14G C31G C33U G38C G58C G67U | ≤ 0.5
A14G C31G A45U C62U | 0.669
A14C U59C C62A | ≤ 0.5
A14G A42C U54A | ≤ 0.5
A14G C27G C31U | 0.501
A14G A21G C22U C27U A45C G48C C61G | ≤ 0.5
A14G A15U G25C | ≤ 0.5
A14G C29U G41A G63A | ≤ 0.5
A14C U19A A45U | ≤ 0.5
A14G A40G G41A A45U U47C | ≤ 0.5
A14C U32G C34G A43U G58C G67U | ≤ 0.5
A14G A15U A45U | ≤ 0.5
A14G A40C C55A C66A | ≤ 0.5
A14G C27G C34G A37U C62U | ≤ 0.5
A14G C24G A40G U53A G68C | ≤ 0.5
A14C U16C A37G A40U G51C A69C | ≤ 0.5
A14G A40U G58C | 0.706
A14G A43C G50A | 0.558
A14C U16A | 0.597
A14C U16G | 0.609
A14C U16C | 0.724
A14G A21C A36C A43U C60A | 0.554
A14G C30G A36C | 0.525
